Screening data (PubChem BioAssay)
Compounds with a hit are over-represented: about 4% of the library has one in this group of screens.
SIRT5 block = inhibitors of human sirtuin-5 desuccinylase; inhibition, % at 15 µM; 1.1% of 330,000 active; Q9NXA8; Purified SirT5, succinyl-peptide AMC, trypsin-coupled fluorescence; AID 652115; in the data active = inhibition above about 15%; inconclusive = no clear call, values can overlap the other calls
E-sel inducer = induces E-selectin expression in human endothelial cells | P16581 | HUVEC E-selectin immunofluorescence imaging; normalized: neutral wells 0, TNF-alpha wells 100 | activation, % at 7.58 µM | 0.37% of 260,000 active | AID 686992;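 active = mean E-selectin-positive cell signal at least 10% of the positive control, reached in at least 60% of replicates, without over 20% cell loss; inconclusive = no rule given, readout overlaps actives, possibly toxicity-flagged; inactive = the rest, including those meeting only one limit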
Target sequence (P16581 whole entry, looked up): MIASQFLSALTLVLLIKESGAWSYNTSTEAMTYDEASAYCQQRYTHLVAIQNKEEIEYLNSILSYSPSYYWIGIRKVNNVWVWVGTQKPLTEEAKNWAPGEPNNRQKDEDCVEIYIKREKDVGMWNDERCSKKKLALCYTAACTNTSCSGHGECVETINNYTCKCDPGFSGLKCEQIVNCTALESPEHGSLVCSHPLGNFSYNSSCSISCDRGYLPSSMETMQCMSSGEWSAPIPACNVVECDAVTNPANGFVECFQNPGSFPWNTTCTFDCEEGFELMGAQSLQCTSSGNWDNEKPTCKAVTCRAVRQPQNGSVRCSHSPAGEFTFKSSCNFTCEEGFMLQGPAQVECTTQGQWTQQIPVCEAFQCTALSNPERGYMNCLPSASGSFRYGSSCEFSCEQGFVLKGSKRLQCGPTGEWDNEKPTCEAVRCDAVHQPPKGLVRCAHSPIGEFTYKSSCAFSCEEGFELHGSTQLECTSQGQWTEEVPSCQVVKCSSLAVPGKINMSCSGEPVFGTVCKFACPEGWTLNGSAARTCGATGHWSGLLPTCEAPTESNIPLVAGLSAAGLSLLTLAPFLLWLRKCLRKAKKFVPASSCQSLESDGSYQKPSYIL
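Read-out basis: % PE-positive cells; Test system: HUVEC primary endothelial cells; Technique: immunofluorescence imaging; Dosing: single-point compound dose.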
FGF22 binding = FGF22 (human) thermal shift binding | recombinant FGF22 thermal shift, SYPRO orange fluorescence; percent of sucrose octasulfate shift, DMSO zero | Q9HCT0 | 1.5% of 340,000 active | activity (Tm shift, normalised), % at 9.99 µM;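 active = mean Tm shift, scaled 0 neutral to 100 positive control, at about 1.3% or above, every replicate too, limit read from the data; inconclusive = no clear call, values can overlap the other calls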
Target sequence (Q9HCT0 whole entry, looked up): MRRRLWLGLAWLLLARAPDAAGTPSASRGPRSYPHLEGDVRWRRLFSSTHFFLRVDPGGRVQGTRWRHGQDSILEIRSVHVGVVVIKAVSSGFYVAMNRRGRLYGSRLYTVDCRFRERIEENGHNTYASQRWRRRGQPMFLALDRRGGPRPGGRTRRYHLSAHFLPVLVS
Ecoli rRNA inh = inhibits bacterial ribosomal RNA function over humanized ribosomes; AID 720706; GFP signal change (wild-type ribosome), % (test concentration not listed); E. coli WT GFP vs humanized-ribosome RFP mutants, fluorescence, 24 h; active compounds read low; DMSO median 0, no signal -100; 1.6% of 350,000 active;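 active = significant combined selectivity score with lowered wild-type GFP, culture density cut under 30%, mutant RFP and density less affected; inactive = any of these conditions unmet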
FN deposition inh = fibronectin deposition inhibition | AH1F fibroblasts, Alexa488-fibronectin deposition fluorescence, overnight | inhibition, % at 12.6 µM | 0.086% of 350,000 active | AID 743247;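 active = mean inhibition across replicates of 30% or more, regardless of how many single replicates reach that level; inconclusive = mean under 30% yet at least half of replicates reach 30%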;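 note: positive control wells lacked labelled fibronectin entirely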
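Test system: AH1F fibroblast monolayer depositing Alexa488-labelled fibronectin into matrix. Input: 10000 cells per well. Technique: fluorescence, ex 485 nm, em 525 nm. Buffer or medium: DMEM plus 2% serum, read in PBS. Timing: 1 h cell adhesion before compound, then overnight fibronectin incubation. Compound: single dose, pinned. Read-out basis: inhibition from reduced deposited-fibronectin fluorescence.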
Statin myotox sup = suppression of simvastatin myotoxicity | C2C12 myotubes + simvastatin, ATP luminescence, 48 h; scaled: DMSO 0, geranylgeraniol control 100 | rescue of ATP level, % at 7.49 µM | 0.78% of 330,000 active | AID 602340;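 active = mean ATP rescue above about 67%, or every replicate alone reaching that limit, limit read from the data, passing the limit was not always enough; inconclusive = no clear call, values can overlap the other calls; inactive = mean under the limit and some replicate under it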;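 note: myotubes were challenged with 10 µM simvastatin during compound exposure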
* = called active by the depositor; ? = inconclusive; . = no result shown.

SMILES | SIRT5 block | E-sel inducer | FGF22 binding | Ecoli rRNA inh | FN deposition inh | Statin myotox sup
CCc1nc(SCC(=O)Nc2cc(C)on2)c2c(C)c(C)sc2n1 | . | . | . | . | . | 130.2*
COc1ccc(S(=O)(=O)Nc2ccccc2C(=O)OC2CCCN(C)C2)cc1OC (centres undefined) | . | . | . | . | . | 81.8*
O=C(Nc1cc(F)ccc1F)N1CC(=O)N2[C@H](CO)[C@@H](c3ccc(C#CC4CCCCC4)cc3)[C@@H]2C1 | 18.3* | -0.8 | -0.5 | 3.7 | . | .
Nc1ccc(NC(=O)c2ccco2)c(Cl)c1 | -1.9 | . | 43.7* | 10.4 | 3.9 | 1.1
Cc1ccc(S(=O)(=O)Nc2ccc3c(c2)C(=O)N([C@@H](C)CO)C[C@@H](C)[C@H](CN(C)C(=O)CCCN(C)C)OCCCC[C@@H](C)O3)cc1 | -2.2 | . | -0.2 | 2.7 | -1.0 | .
Cc1noc(C)c1NC(=O)N(C)C[C@H]1Oc2c(NC(=O)NC3CCCCC3)cccc2C(=O)N([C@H](C)CO)C[C@H]1C | -1.1 | -0.1 | 0.1 | 2.4 | . | -39.7
C[C@H]1CN([C@@H](C)CO)C(=O)Cc2cc(NC(=O)CCCCCC(=O)Nc3ccccc3N)ccc2O[C@H]1CN(C)Cc1ccc(C(F)(F)F)cc1 | 4.0 | 0.1 | -0.7 | -4.4 | -11.9 | 110.9*
Cc1nn(-c2cc(C(F)(F)F)ccc2Cl)c2nc(C(Cl)(Cl)Cl)[nH]c(=O)c12 | -4.4 | 11.5 | 0.2 | -15.2* | -7.1 | -13.2
C[C@@H]1CN([C@H](C)CO)C(=O)c2cc(NC(=O)C3CCCCC3)ccc2O[C@H]1CN(C)C(=O)Nc1ccc2c(c1)OCO2 | . | 176.9* | 0.3 | 1.6 | . | 5.3
Cc1noc(C)c1NC(=O)Nc1ccc2c(c1)C(=O)N(C)[C@H]1CC[C@@H](CC(=O)N(C)C)O[C@H]1CO2 | -2.7 | -0.1 | -0.1 | 4.2 | -19.2 | 4.8
O=C(CN1CCN(S(=O)(=O)c2ccc(Cl)cc2)CC1)NCc1cccs1 | -25.9 | -6.3 | . | 4.3 | 0.5 | 46.1
O=C(O)[C@@H]1[C@@H](CO)[C@@H]2Cn3c(ccc(-c4ccccc4F)c3=O)[C@@H]2N1Cc1ccccc1 | 18.5* | -0.2 | -0.2 | -0.7 | -9.8 | 11.7
O=C(CSc1nc(-c2ccccc2)nc2ccc(F)cc12)Nc1ccc(C(=O)O)cc1 | 1.4 | 0.2 | 6.0* | . | 14.5 | .
CO[C@@H]1CN(C)C(=O)c2ccc(NC(=O)C3CC3)cc2OC[C@@H](C)N(C(=O)CN2CCOCC2)C[C@@H]1C | 0.1 | 0.1 | -0.3 | 1.5 | -5.3 | 5.2
CCCN1C[C@@H](C)[C@H](OC)CN(C)C(=O)c2cc(NC(=O)c3cnccn3)ccc2OC[C@@H]1C | 3.0 | 0.7 | 0.3 | 2.2 | -10.2 | -7.8
C[C@@H]1CN([C@H](C)CO)C(=O)c2cc(NC(=O)Nc3ccc4c(c3)OCO4)ccc2O[C@@H]1CN(C)Cc1ccc(C(=O)O)cc1 | 5.0 | . | 0.0 | -1.8 | . | 18.8
O=C(OCc1ccccn1)c1ccc(COc2ccc3ccccc3c2)o1 | 2.8 | . | -0.2 | -26.0* | 10.3 | 11.9
Cc1noc(C)c1NC(=O)Nc1ccc2c(c1)C(=O)N([C@@H](C)CO)C[C@@H](C)[C@H](CN(C)CC1CCCCC1)OCCCC[C@@H](C)O2 | -3.9 | 0.1 | -0.4 | 1.4 | . | .
O=C(CNC(c1ccccc1)c1ccccc1)Nc1ccccc1Br | -3.9 | 4.1 | -0.1 | -33.0* | -0.7 | 5.0
Nc1nc(-c2ccc3c(c2)OCCO3)cs1 | . | . | . | . | . | 5.9
Cc1[nH]n(-c2ccccc2)c(=O)c1N=Nc1cccc(C(=O)O)c1 | -0.4 | . | -0.1 | -27.4* | -4.4 | 5.8
O=C(NCC[C@@H]1CC[C@@H](NS(=O)(=O)c2ccc(Cl)cc2)[C@H](CO)O1)c1ccccc1F | 18.2* | -0.5 | 0.1 | -1.9 | . | -4.2
O=C(C[C@@H]1C[C@@H]2c3cc(NC(=O)C4CCC4)ccc3O[C@@H]2[C@@H](CO)O1)NCCc1ccccc1 | 1.1 | -0.1 | 0.0 | -1.6 | . | -2.8
Nc1ccc(C(CC(=O)O)n2cccc2)cc1 (centres undefined) | 21.0* | . | 0.7 | 7.7 | 4.1 | 8.8
CCOc1ccc(C(C)C)cc1S(=O)(=O)N1CCOCC1 | -0.5 | . | 43.3* | . | 7.9 | .
SMILES | SIRT5 block | E-sel inducer | FGF22 binding | Ecoli rRNA inh | FN deposition inh | Statin myotox sup
C[C@@H]1CN([C@H](C)CO)C(=O)c2cc(NC(=O)Cc3ccccc3)ccc2O[C@H]1CN(C)Cc1ccc2c(c1)OCO2 | -0.3 | -4.0 | -5.9 | 0.5 | . | 11.4
O=C(O)c1cccc(-n2cccc2/C=C2/NC(=O)N(c3ccc(Cl)cc3)C2=O)c1 | 43.9* | -1.6 | . | 8.7 | -2.8 | .
COCC#Cc1cnc2c(c1)C(=O)N([C@H](C)CO)C[C@@H](C)[C@H](CN(C)C(=O)c1ccc(F)cc1)O2 | -3.4 | -0.4 | 0.0 | 1.6 | -0.9 | 6.8
COc1ccc(NC(=O)N(C)C[C@H]2OCCCC[C@H](C)Oc3ccc(NC(=O)Nc4ccccc4)cc3C(=O)N([C@H](C)CO)C[C@@H]2C)cc1 | 1.2 | 0.0 | -0.7 | -1.8 | 3.3 | .
Cc1c2c(n3c(nc4ccccc43)c1C#N)N(CCCN(C)C)CC2 | -48.6 | 0.1 | 0.0 | -7.2 | -2.9 | .
CN(C)S(=O)(=O)c1ccc(Cl)c(NC(=O)COC(=O)CN2C(=O)C3CCCCC3C2=O)c1 (centres undefined) | 2.8 | 1.5 | 42.9* | 18.8 | 5.6 | .
Nc1nc(SCCO)[nH]c(=O)c1NC(=O)c1ccccc1F | -0.2 | . | 43.6* | . | -5.6 | 3.4
NC(Cc1ccc(O)c([N+](=O)[O-])c1)C(=O)O (centres undefined) | . | . | . | . | 2.5 | .
COc1ccc(CN(C)C[C@H]2Oc3ccc(NC(=O)CCN4CCOCC4)cc3CC(=O)N([C@H](C)CO)C[C@@H]2C)cc1 | . | -3.3 | 0.0 | 1.6 | . | .
Cc1cc(C)c2c(c1)OC(=O)CC2c1ccc2c(c1)OCO2 (centres undefined) | -5.2 | 1.9 | -0.1 | -37.4 | 1.4 | -3.0
N#Cc1cc2c(nc1SCc1ccccc1)CCCCC2 | . | . | . | . | . | 15.6
CN(C)C(=O)C[C@H]1CC[C@@H]2[C@H](COC[C@H](O)CN2CC2CCCCC2)O1 | 3.2 | 0.1 | -0.1 | 2.9 | 6.4 | -17.8
CC(=O)NN1C(=O)c2ccccc2NC1c1ccc(N(C)C)cc1 (centres undefined) | -9.5 | . | -0.2 | -0.4 | 6.9 | -13.2
COCC(=O)N1CC2(C1)[C@H](c1ccc(C3=CCCC3)cc1)[C@@H](CO)N2C(=O)COC | -3.2 | 0.1 | -0.1 | 1.4 | 4.2 | .
CCOC(=O)c1csc(-c2sccc2Br)n1 | -1.8 | . | -0.1 | -27.0* | -1.7 | .
COc1ccc(C2(C)CC(C)(C)Nc3ccccc32)cc1 (centres undefined) | -5.3 | . | 0.2 | -29.0* | -5.1 | 2.4
COC(=O)[C@]1(Cc2ccccc2)N[C@H](CN(C)C(=O)c2ccc(C)cc2)[C@@H]2C(=O)N(C)C(=O)[C@@H]21 | . | 3.5 | 43.4* | 2.8 | 4.3 | -4.9
